Assay results from ChEMBL document CHEMBL1151705, “Novel azalides derived from 16-membered macrolides. Part II: Isolation of the linear 9-formylcarboxylic acid and its sequential macrocyclization with an amino alcohol or an azidoamine” (2008).
Values after ≈ are worked out from the molar mass of the structure shown.

Key:
Haemophilus influenzae [1] = assay: Antimicrobial activity against drug-susceptible Haemophilus influenzae 2 after 20 hrs by agar dilution method; assay type: functional; settings: Haemophilus influenzae, 20 h; read-out: MIC
Method in brief: (§1)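 Streptococci, H. influenzae and M. catarrhalis were precultured on blood agar plates. Suspensions of about 10⁶ CFU/ml were inoculated onto sensitivity disk agar supplemented with 5% horse blood and incubated at 37 °C for 20 h. MIC was read as the lowest drug concentration with no visible growth.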

Streptococcus pneumoniae [2] = assay: Antimicrobial activity against Streptococcus pneumoniae 8 expressing inducible ermB after 20 hrs by agar dilution method; assay type: functional; method in brief: as §1
Moraxella catarrhalis [3] = assay: Antimicrobial activity against drug-susceptible Moraxella catarrhalis 2 after 20 hrs by agar dilution method; assay type: functional; method in brief: as §1
Staphylococcus aureus [4] = assay: Antimicrobial activity against drug-susceptible Staphylococcus aureus 209P JC-1 after 20 hrs by agar dilution method; assay type: functional
Method in brief: (§2)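 Agar dilution MIC. S. aureus seed culture was grown in sensitivity test broth. Cell suspension (about 10⁶ CFU/ml) was inoculated onto sensitivity disk agar with 5% horse blood and incubated at 37 °C for 20 h. MIC was the lowest drug concentration that prevented visible growth.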

Streptococcus pneumoniae [5] = assay: Antimicrobial activity against drug-susceptible Streptococcus pneumoniae DP1 Type1 after 20 hrs by agar dilution method; assay type: functional; method in brief: as §1
Staphylococcus aureus [6] = assay: Antimicrobial activity against drug-susceptible Staphylococcus aureus 2 after 20 hrs by agar dilution method; assay type: functional; method in brief: as §2
Staphylococcus aureus [7] = assay: Antimicrobial activity against drug-susceptible Staphylococcus aureus 3 after 20 hrs by agar dilution method; assay type: functional; method in brief: as §2
Streptococcus pneumoniae [8] = assay: Antimicrobial activity against Streptococcus pneumoniae 10 expressing mefA after 20 hrs by agar dilution method; assay type: functional; method in brief: as §1
Moraxella catarrhalis [9] = assay: Antimicrobial activity against drug-susceptible Moraxella catarrhalis 1 after 20 hrs by agar dilution method; assay type: functional; method in brief: as §1
Streptococcus pyogenes [10] = assay: Antimicrobial activity against drug-susceptible Streptococcus pyogenes 1 after 20 hrs by agar dilution method; assay type: functional; method in brief: as §1
Haemophilus influenzae [11] = assay: Antimicrobial activity against drug-susceptible Haemophilus influenzae 1 after 20 hrs by agar dilution method; assay type: functional; method in brief: as §1
Streptococcus pyogenes [12] = assay: Antimicrobial activity against Streptococcus pyogenes 3 expressing mefA after 20 hrs by agar dilution method; assay type: functional; method in brief: as §1
Haemophilus influenzae [13] = assay: Antimicrobial activity against drug-susceptible Haemophilus influenzae 4 after 20 hrs by agar dilution method; assay type: functional; method in brief: as §1
Streptococcus pneumoniae [14] = assay: Antimicrobial activity against drug-susceptible Streptococcus pneumoniae 3 after 20 hrs by agar dilution method; assay type: functional; method in brief: as §1
Staphylococcus aureus [15] = assay: Antimicrobial activity against Staphylococcus aureus 6 expressing inducible ermC after 20 hrs by agar dilution method
Staphylococcus aureus [16] = assay: Antimicrobial activity against Staphylococcus aureus 5 expressing inducible ermB after 20 hrs by agar dilution method; assay type: functional; method in brief: as §2
Streptococcus pneumoniae [17] = assay: Antimicrobial activity against Streptococcus pneumoniae 9 expressing mefA after 20 hrs by agar dilution method; assay type: functional; method in brief: as §1
Streptococcus pneumoniae [18] = assay: Antimicrobial activity against drug-susceptible Streptococcus pneumoniae 2 after 20 hrs by agar dilution method; assay type: functional; method in brief: as §1
Streptococcus pneumoniae [19] = assay: Antimicrobial activity against Streptococcus pneumoniae 7 expressing inducible ermB after 20 hrs by agar dilution method; assay type: functional; method in brief: as §1
Haemophilus influenzae [20] = assay: Antimicrobial activity against drug-susceptible Haemophilus influenzae 3 after 20 hrs by agar dilution method; assay type: functional; method in brief: as §1
Staphylococcus aureus [21] = assay: Antimicrobial activity against Staphylococcus aureus 4 constitutively expressing ermA after 20 hrs by agar dilution method; assay type: functional; method in brief: as §2
Streptococcus pneumoniae [22] = assay: Antimicrobial activity against Streptococcus pneumoniae 6 constitutively expressing ermB after 20 hrs by agar dilution method; assay type: functional; settings: Streptococcus pneumoniae, 20 h; read-out: MIC; method in brief: as §1
Streptococcus pneumoniae [23] = assay: Antimicrobial activity against Streptococcus pneumoniae 5 constitutively expressing ermB/mefA after 20 hrs by agar dilution method; assay type: functional; settings: Streptococcus pneumoniae, 20 h; read-out: MIC; method in brief: as §1
Streptococcus pyogenes [24] = assay: Antimicrobial activity against Streptococcus pyogenes 2 constitutively expressing ermB after 20 hrs by agar dilution method; assay type: functional; method in brief: as §1
Streptococcus pneumoniae [25] = assay: Antimicrobial activity against Streptococcus pneumoniae 4 constitutively expressing ermB after 20 hrs by agar dilution method; assay type: functional; settings: Streptococcus pneumoniae, 20 h; read-out: MIC; method in brief: as §1
[26] = Haemophilus influenzae, 20 h, read-out: MIC
[27] = Streptococcus pneumoniae, 20 h, read-out: MIC
[28] = Streptococcus pyogenes, 20 h, read-out: MIC

SMILES | MIC (Haemophilus influenzae [1]) | MIC (Streptococcus pneumoniae [2]) | MIC (Moraxella catarrhalis [3]) | MIC (Staphylococcus aureus [4]) | MIC (Streptococcus pneumoniae [5]) | MIC (Staphylococcus aureus [6]) | MIC (Staphylococcus aureus [7]) | MIC (Streptococcus pneumoniae [8]) | MIC (Moraxella catarrhalis [9]) | MIC (Streptococcus pyogenes [10]) | MIC (Haemophilus influenzae [11]) | MIC (Streptococcus pyogenes [12]) | MIC (Haemophilus influenzae [13]) | MIC (Streptococcus pneumoniae [14]) | MIC (Staphylococcus aureus [15]) | MIC (Staphylococcus aureus [16]) | MIC (Streptococcus pneumoniae [17]) | MIC (Streptococcus pneumoniae [18]) | MIC (Streptococcus pneumoniae [19]) | MIC (Haemophilus influenzae [20]) | further results
CCOC(=O)[C@H]1[C@H](C)O[C@@H](O[C@H]2[C@H](N(C)C)[C@@H](O)[C@H](O[C@H]3[C@@H](CC=O)C[C@@H](C)[C@@H](O)CN(C)CC(CCCc4ccnc5ccccc45)CCOC(=O)C[C@@H](OC(=O)CC)[C@@H]3OC)O[C@@H]2C)C[C@@]1(C)O (stereo in doubt; form 2) | 2 µg/mL (≈ 2.02 µM) | 16 µg/mL (≈ 16.2 µM) | 1 µg/mL (≈ 1.01 µM) | 0.25 µg/mL (≈ 0.253 µM) | 0.015 µg/mL (≈ 0.0152 µM) | 0.5 µg/mL (≈ 0.506 µM) | 0.25 µg/mL (≈ 0.253 µM) | 0.06 µg/mL (≈ 0.0607 µM) | 1 µg/mL (≈ 1.01 µM) | 0.06 µg/mL (≈ 0.0607 µM) | 16 µg/mL (≈ 16.2 µM) | 0.25 µg/mL (≈ 0.253 µM) | 8 µg/mL (≈ 8.1 µM) | 0.03 µg/mL (≈ 0.0304 µM) | 0.5 µg/mL (≈ 0.506 µM) | 0.25 µg/mL (≈ 0.253 µM) | 0.06 µg/mL (≈ 0.0607 µM) | 0.06 µg/mL (≈ 0.0607 µM) | 16 µg/mL (≈ 16.2 µM) | 8 µg/mL (≈ 8.1 µM) | 
CCOC(=O)[C@H]1[C@H](C)O[C@@H](O[C@H]2[C@H](N(C)C)[C@@H](O)[C@H](O[C@H]3[C@@H](CC=O)C[C@@H](C)[C@@H](O)CN(C)CC(/C=C\Cc4ccnc5ccccc45)CCOC(=O)C[C@@H](OC(=O)CC)[C@@H]3OC)O[C@@H]2C)C[C@@]1(C)O (stereo in doubt; form 2) | 32 µg/mL (≈ 32.4 µM) | >128 µg/mL | 16 µg/mL (≈ 16.2 µM) | 2 µg/mL (≈ 2.03 µM) | 0.5 µg/mL (≈ 0.507 µM) | 4 µg/mL (≈ 4.06 µM) | 2 µg/mL (≈ 2.03 µM) | 1 µg/mL (≈ 1.01 µM) | 16 µg/mL (≈ 16.2 µM) | 1 µg/mL (≈ 1.01 µM) | >128 µg/mL | 4 µg/mL (≈ 4.06 µM) | 128 µg/mL (≈ 130 µM) | 0.5 µg/mL (≈ 0.507 µM) | 4 µg/mL (≈ 4.06 µM) | 2 µg/mL (≈ 2.03 µM) | 1 µg/mL (≈ 1.01 µM) | 1 µg/mL (≈ 1.01 µM) | >128 µg/mL | 128 µg/mL (≈ 130 µM) | 
CCOC(=O)[C@H]1[C@H](C)O[C@@H](O[C@H]2[C@H](N(C)C)[C@@H](O)[C@H](O[C@H]3[C@@H](CC=O)C[C@@H](C)[C@@H](O)CN(C)CC(/C=C\Cc4ccnc5ccccc45)CCOC(=O)C[C@@H](OC(=O)CC)[C@@H]3OC)O[C@@H]2C)C[C@@]1(C)O (stereo in doubt; form 1) |  | 8 µg/mL (≈ 8.11 µM) | 2 µg/mL (≈ 2.03 µM) | 0.25 µg/mL (≈ 0.253 µM) | 0.03 µg/mL (≈ 0.0304 µM) | 1 µg/mL (≈ 1.01 µM) | 0.25 µg/mL (≈ 0.253 µM) | 0.06 µg/mL (≈ 0.0608 µM) | 2 µg/mL (≈ 2.03 µM) | 0.13 µg/mL (≈ 0.132 µM) |  | 0.5 µg/mL (≈ 0.507 µM) | 16 µg/mL (≈ 16.2 µM) | 0.06 µg/mL (≈ 0.0608 µM) | 0.5 µg/mL (≈ 0.507 µM) | 0.25 µg/mL (≈ 0.253 µM) | 0.06 µg/mL (≈ 0.0608 µM) | 0.06 µg/mL (≈ 0.0608 µM) | 8 µg/mL (≈ 8.11 µM) | 16 µg/mL (≈ 16.2 µM) | MIC (Staphylococcus aureus [21]): > 128 µg/mL; MIC (Streptococcus pneumoniae [22]): > 128 µg/mL; MIC (Streptococcus pneumoniae [23]): > 128 µg/mL; MIC (Streptococcus pyogenes [24]): > 128 µg/mL; MIC (Haemophilus influenzae [11]; [26]): 64 µg/mL (≈ 64.9 µM); MIC (Streptococcus pneumoniae [25]): > 128 µg/mL
CCOC(=O)[C@H]1[C@H](C)O[C@@H](O[C@H]2[C@H](N(C)C)[C@@H](O)[C@H](O[C@H]3[C@@H](CC=O)C[C@@H](C)[C@@H](O)CN(C)CCC(CCCc4ccnc5ccccc45)NC(=O)C[C@@H](OC(=O)CC)[C@@H]3OC)O[C@@H]2C)C[C@@]1(C)O (stereo in doubt; form 1) | 2 µg/mL (≈ 2.06 µM) |  | 2 µg/mL (≈ 2.06 µM) | 1 µg/mL (≈ 1.03 µM) | 0.06 µg/mL (≈ 0.0617 µM) | 1 µg/mL (≈ 1.03 µM) | 0.5 µg/mL (≈ 0.514 µM) |  | 2 µg/mL (≈ 2.06 µM) |  |  |  |  |  | 1 µg/mL (≈ 1.03 µM) | 1 µg/mL (≈ 1.03 µM) |  |  |  |  | MIC (Streptococcus pneumoniae [2]; [27]): 32 µg/mL (≈ 32.9 µM); MIC (Staphylococcus aureus [21]): > 128 µg/mL; MIC (Streptococcus pneumoniae [22]): > 128 µg/mL; MIC (Streptococcus pneumoniae [8]; [27]): 0.13 µg/mL (≈ 0.134 µM); MIC (Streptococcus pyogenes [10]; [28]): 0.25 µg/mL (≈ 0.257 µM); MIC (Streptococcus pneumoniae [23]): > 128 µg/mL; MIC (Streptococcus pyogenes [24]): > 128 µg/mL; MIC (Haemophilus influenzae [11]; [26]): 32 µg/mL (≈ 32.9 µM); MIC (Streptococcus pyogenes [12]; [28]): 2 µg/mL (≈ 2.06 µM); MIC (Haemophilus influenzae [13]; [26]): 8 µg/mL (≈ 8.22 µM); MIC (Streptococcus pneumoniae [14]; [27]): 0.13 µg/mL (≈ 0.134 µM); MIC (Streptococcus pneumoniae [25]): > 128 µg/mL; MIC (Streptococcus pneumoniae [17]; [27]): 0.13 µg/mL (≈ 0.134 µM); MIC (Streptococcus pneumoniae [18]; [27]): 0.13 µg/mL (≈ 0.134 µM); MIC (Streptococcus pneumoniae [19]; [27]): 32 µg/mL (≈ 32.9 µM); MIC (Haemophilus influenzae [20]; [26]): 8 µg/mL (≈ 8.22 µM)
